Shown are actives, neighbours in structure and some others; about 4.6% of the full set was active somewhere.
TAAR1 ag: agonists of human TAAR1. Q96RJ0. CHO RD-HGA16 TAAR1, Fluo-8 calcium fluorescence; vehicle wells 0%, saturating PEA agonist 100%. activation, % at 3 µM. actives 0.99% (n = 360,000). AID 624467;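 active = activation above the mean activation of all test compounds in the run plus 3 SD, cut at about 38% in these data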
Target sequence (Q96RJ0 whole entry, looked up): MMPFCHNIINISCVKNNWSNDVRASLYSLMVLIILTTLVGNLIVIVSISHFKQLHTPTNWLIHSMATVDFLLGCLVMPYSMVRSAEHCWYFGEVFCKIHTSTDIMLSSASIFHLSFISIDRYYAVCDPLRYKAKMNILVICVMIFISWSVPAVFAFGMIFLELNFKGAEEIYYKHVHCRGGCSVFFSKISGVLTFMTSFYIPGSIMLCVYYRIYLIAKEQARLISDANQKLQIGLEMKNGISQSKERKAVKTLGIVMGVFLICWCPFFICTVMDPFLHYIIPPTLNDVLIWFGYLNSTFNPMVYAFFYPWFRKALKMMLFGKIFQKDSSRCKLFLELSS
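test system = CHO RD-HGA16 cells carrying human TAAR1 plus Gα16 | schedule = 17-24 h seeding, 75 min 37 °C dye, 30 min RT | compound dosing = 3 µM single concentration | control set = DMSO and PEA EC100 | replicates = n 1 | signal = Fluo-8 fluorescence, 5 s baseline then 140 s kinetic read | measure = percent activation vs PEA EC100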
TAAR1 antagonist: antagonists of human TAAR1 | Q96RJ0 | CHO RD-HGA16 TAAR1, Fluo-8 calcium fluorescence, antagonist | inhibition, % at 3 µM | actives 1.5% (n = 360,000);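 active = inhibition above a per-plate cutoff, the mean inhibition of test compounds on that plate plus 3 SD, cut at about 49% in these data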;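 also: 0% = DMSO plus EC80 beta-PEA response and 100% = DMSO alone without agonist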
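System: RD-HGA16 CHO cells with stable hTAAR1 and Gα16 | Probe or stimulus: EC80 β-phenethylamine stimulus | Dosing: 3 µM, single point | Times: Dye loading 75 min at 37 °C, then 30 min room temperature | Measured by: Fluo-8 calcium-sensitive fluorescence | Read-out basis: % inhibition of agonist calcium response | Replicates: n of 1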
CHO parental Ca: counter-screen: ATP calcium response change in parental CHO cells; parental CHO-K1, ATP-induced calcium, Fluo-8 fluorescence; inhibition, % at 5.6 µM; actives 0.63% (n = 330,000);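 active = inhibition above that plate's mean sample inhibition plus 3 SD, cut at about 26% in these data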;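 also: 0% = ATP-challenged DMSO wells and 100% = DMSO wells without ATP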
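Material: Parental CHO cells | Reagent: ATP | Compound dosing: Single nominal dose of 5.6 µM per compound | Detection: Intracellular calcium via Fluo-8 no-wash fluorescent dye | Read-out: % inhibition of ATP-induced calcium mobilization | Benchmarks: Low control ATP plus DMSO, high control DMSO only | Replicates: Singlicate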
OX1R antag-1: OX1R (human) antagonism. OX1R-expressing cells, FRET antagonist read-out. O43613. actives 1.8% (n = 330,000). inhibition, % at 6.6 µM. AID 485270; in the data active = inhibition mostly above about 38%, no sharp cut-off; inactive = mostly below about 40%;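 also: 0% = agonist challenge alone and 100% = reference antagonist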
GPR7 antag: blocks human GPR7 receptor signaling | actives 1.1% (n = 290,000) | inhibition, % at 4.4 µM | P48145 | GPR7-expressing cells, fluorescence antagonist assay; in the data active = inhibition above about 16%, passing the limit was not always enough;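 also: cells stimulated with the agonist NPW; 0% = agonist with vehicle and 100% = vehicle without agonist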
Target sequence (P48145 whole entry, looked up): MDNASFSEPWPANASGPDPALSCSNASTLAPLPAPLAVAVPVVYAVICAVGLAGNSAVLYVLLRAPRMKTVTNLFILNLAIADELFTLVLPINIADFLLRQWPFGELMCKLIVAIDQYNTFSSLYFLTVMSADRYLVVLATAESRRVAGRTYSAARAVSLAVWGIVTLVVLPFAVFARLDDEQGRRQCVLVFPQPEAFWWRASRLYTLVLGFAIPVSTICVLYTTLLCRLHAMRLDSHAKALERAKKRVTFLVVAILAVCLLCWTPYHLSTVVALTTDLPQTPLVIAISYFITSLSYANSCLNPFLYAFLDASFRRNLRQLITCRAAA
OX1R antag-2: antagonists of human orexin 1 receptor | CHO/OX1R cells, Fluo-8 calcium fluorescence, orexin A | O43613 | actives 0.43% (n = 330,000) | inhibition, % at 5 µM;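 active = inhibition above its plate's threshold, mean inhibition of all tested compounds on the plate plus 3 SD, cut at about 37% in these data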;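 also: 0% = orexin A challenge wells and 100% = SB-334867-A antagonist wells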
nonsel antag count: nonselective antagonism, TAAR1 counter-screen; inhibition, % at 3 µM; shares compounds with TAAR1 antagonist; actives 77% (n = 2,400); AID 651780; counterscreen cell line, calcium fluorescence, antagonist mode; in the data active = inhibition above about 22%;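 also: CHO-Ga16 host cells stimulated with ATP at an EC80 level; 0% = agonist EC80 plus vehicle and 100% = vehicle without agonist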
TAAR1 ant conf: human TAAR1 antagonism, confirmed. actives 40% (n = 2,400). AID 651785. TAAR1-expressing cells, fluorescence antagonist read-out. inhibition, % at 3 µM. shares compounds with TAAR1 antagonist; in the data active = inhibition above about 49%;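 also: CHO-Ga16 host cells challenged with agonist PEA near its EC80; 0% = agonist at EC80 plus vehicle and 100% = vehicle with no agonist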
Ga16 ag counter: nonselective Ga16 agonism, counter-screen | shares compounds with TAAR1 antagonist | Ga16-expressing cells, calcium fluorescence, agonist counterscreen | activation, % at 3 µM | actives 18% (n = 2,400) | AID 651953; in the data active = activation above about 12%;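 also: 0% = vehicle wells and 100% = saturating stimulus response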
TAAR1 ag counter: TAAR1 agonism, antagonist counter-screen; shares compounds with TAAR1 antagonist; hTAAR1 cell line, fluorescence activation, agonist mode; activation, % at 3 µM; actives 2% (n = 2,400); AID 651955; in the data active = activation above about 37%;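 also: CHO cells stably expressing TAAR1 with calcium dye readout; 0% = DMSO vehicle and 100% = full agonist response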
* = called active by the depositor; / = not tested or not shown.

SMILES	TAAR1 ag	TAAR1 antagonist	CHO parental Ca	OX1R antag-1	GPR7 antag	OX1R antag-2	nonsel antag count	TAAR1 ant conf	Ga16 ag counter	TAAR1 ag counter
Cc1cc(C(=O)COC(=O)c2nccnc2N)c(C)n1C	-3	105*	-10	70	-10	-19	11	7	-1	-2
COc1ccc(/C=N/NC(=O)c2ccc(COc3cccc4cccnc34)cc2)cc1O	8	63*	-16	23	-17	-27	26*	44	10	12
Cc1ccc(SC/C(O)=C(\C#N)c2nc3ccccc3s2)cc1	7	-4	-6	72	4	2	/	/	/	/
O=C(Nc1ccc(Nc2cccnc2)cc1)c1c[nH]c2ccccc12	4	23	/	/	/	/	/	/	/	/
CCOC(=O)CC1(Cc2ccccc2)Oc2ccccc2O1	1	-42	/	/	/	/	/	/	/	/
CCC(C)Sc1ccc(-c2nc3ccc(C)cn3c2NCc2ccccc2)cc1 (configuration not stated)	6	72*	63	10	/	73	39*	57*	5	8
COc1cc(CNc2ncnc3c2ncn3[C@H]2CN(Cc3ccc(Cl)cc3)C[C@@H](CO)O2)cc(OC)c1OC	5	-28	/	/	/	/	/	/	/	/
COc1ccc(OC)c(-c2csc(NC(=O)Cc3cccs3)n2)c1	-1	4	-28	27	-12	-35	/	/	/	/
CCNC(=O)N1CCN(c2ccc(N3CCN(Cc4ccccc4)[C@H](C)C3)c(C)c2)[C@H](C)C1	3	-20	/	/	/	/	/	/	/	/
Cc1cc(=O)oc2c3c(cc(OCC(=O)NCc4ccco4)c12)OC(C)(C)CC3	0	57*	-6	11	8	-25	24*	24	3	-2
COc1ccc(Sc2ccc(-c3nc4cnccn4c3NC3CCCCC3)cc2OC)cc1	10	58*	-10	5	/	10	29*	41	4	4
COc1ccc(CCNC(=O)c2ccc(OCc3c(C)noc3C)c(OC)c2)cc1	7	23	-16	11	/	-26	/	/	/	/
CCCCc1c(-c2ccccc2OC)ncn1Cc1ccc(Cl)cc1Cl	4	-14	/	/	/	/	/	/	/	/
CSc1ccc(CN(C)C(=O)C(Cc2ccccc2)NC(=O)c2ccccc2)cc1 (configuration not stated)	9	82*	-23	70*	11	-1	34*	57*	10	10
O=C(NCc1ccc(F)cc1)c1cccc2c1C(=O)c1ccc(Cl)cc1S2(=O)=O	9	0	/	/	/	/	/	/	/	/
CCOC(=O)c1cc(-c2ccccc2)n(CC2CC(c3ccc(OC)cc3)=NO2)n1 (configuration not stated)	14	75*	-14	28	4	-22	30*	51*	7	8
CC(=O)OC(C=C(C)C)C/C(C)=C/COc1c2ccoc2cc2oc(=O)ccc12 (configuration not stated)	3	70*	/	/	/	/	28*	54*	9	25
CCc1c(C#N)c(SCCC(=O)Nc2ccc(F)cc2)nc2c1C(=O)CC(C)(C)C2	21	74*	0	17	-9	16	33*	72*	9	11
COc1cccc(-c2oc3c(c2C#CCCO)C(O)CCC3)c1 (configuration not stated)	0	1	/	/	/	/	/	/	/	/
O=C1C2C3C=CC(C3)C2C(=O)N1c1ccc(-c2nc(-c3ccccc3)nc3ccccc23)cc1 (configuration not stated)	1	25	/	/	/	/	/	/	/	/
Cc1ccc(S(=O)(=O)N2[C@@H](Cc3ccccc3)CO[C@H]2CC(=O)c2cccc3ccccc23)cc1	0	-1	/	/	/	/	/	/	/	/
Nc1nc2c(ncn2[C@@H]2O[C@H](C(=O)N[C@H](Cc3ccccc3)C(=O)O)[C@@H](O)[C@H]2O)c(=O)[nH]1	0	-3	/	/	/	/	/	/	/	/
COc1ccc(-n2nc(C(=O)NCC(=O)N3CCC(C)CC3)c3ccccc3c2=O)cc1Cl	3	49*	-23	15	8	-125	17	35	5	1
Cn1cc(-c2csc(C(O)c3ccc(F)cc3)n2)cn1 (configuration not stated)	2	-14	/	/	/	/	/	/	/	/
CCCCn1c(=O)n(CC(=O)NCc2ccc(C)cc2)c(=O)c2c1nc(CO)n2CCC	11	50*	-15	21	-11	-14	22*	39	6	4
SMILES	TAAR1 ag	TAAR1 antagonist	CHO parental Ca	OX1R antag-1	GPR7 antag	OX1R antag-2	nonsel antag count	TAAR1 ant conf	Ga16 ag counter	TAAR1 ag counter
Cc1ccc(S(=O)(=O)N(C)C)cc1NC(=O)c1cc(-c2ccncc2)nc2ccccc12	12	54*	-2	-1	/	-22	21	34	7	10
Cc1sc2ncnc(N3CCC(C(=O)N(C)CC(=O)Nc4ccccc4Cl)CC3)c2c1C	11	64*	-17	14	13	-14	25*	41	9	5
CN(CC(=O)Nc1ccc(F)cc1)C(=O)CN1C(=O)c2cccc([N+](=O)[O-])c2C1=O	3	-17	-4	8	/	-3	/	/	/	/
NC(c1ccccc1)c1csc(NC(=O)NCC2CCCCC2)n1 (configuration not stated)	10	-8	/	/	/	/	/	/	/	/
COc1ccc(N(CC(=O)NCc2ccc(C)cc2)S(=O)(=O)c2ccccc2[N+](=O)[O-])c(OC)c1	10	5	-10	45	6	8	/	/	/	/
CC(=O)n1cc([C@H]2C=C(C(=O)N3CCN(Cc4ccccc4)CC3)O[C@@H](OCc3ccc(CO)cc3)C2)c2ccccc21	27	69*	-22	13	-14	-6	35*	46	9	9
NS(=O)(=O)c1ccc(CNC(=O)c2cc(-c3cccs3)nc3ccccc23)cc1	15	69*	-2	7	-18	-2	36*	51*	9	12
Cc1ccc(S(=O)(=O)Nc2cccc(C(=O)N3CCN(c4ccccc4O)CC3)c2)cc1F	20	61*	-1	9	/	-25	24*	42	9	10
Nc1ccn([C@@H]2O[C@H](C(=O)N[C@H](Cc3ccccc3)C(=O)N3CCSC3)[C@@H](O)[C@H]2O)c(=O)n1	0	0	/	/	/	/	/	/	/	/
CN(C)C(=O)c1cccc(-c2cccc(-c3nc(C(=O)NCc4ccccc4)cc4c3[C@H](CCO)N(S(=O)C(C)(C)C)C4)c2)c1 (some centres not stated)	-1	-3	/	/	/	/	/	/	/	/
COc1ccc2c(c1)c(=O)oc1cc(OC(C(=O)O)c3ccccc3)ccc12 (configuration not stated)	-4	104*	-1	4	1	-10	11	-5	5	5
